Reference: ChEMBL document CHEMBL4000163, “Pyrazole derived ultra-short antimicrobial peptidomimetics with potent anti-biofilm activity” (Eur J Med Chem, 2017)
In brackets after ≈: the same amount, converted by molar mass. Activity calls are given as the source filed them. The rule behind the calls is not given here.

Legend:
Staphylococcus aureus [1] = assay: Antimicrobial activity against Staphylococcus aureus KCTC 1621 assessed as cell membrane damage at 2 times MIC after 1 hr by transmission electron microscopy; assay type: functional
In short: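 Bacteria at 2×10^7 CFU/mL in LB, washed three times in PBS. Peptide in PBS was added to a final 2 × MIC and incubated 1 h at 37 °C. Pelleted cells were resuspended in PBS, applied to glow-discharged carbon-film grids, negatively stained with 1% uranyl acetate for 1 min, and imaged by TEM at 120 kV.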

Staphylococcus aureus [2] = assay: Antimicrobial activity against Staphylococcus aureus KCTC 1621 incubated for 18 to 20 hrs by broth microdilution assay; assay type: functional; details: read-out: MIC100
In short: (§1)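 Broth microdilution in 1% peptone. Inoculum was 2 × 10⁶ CFU/mL mixed 1:1 with serial 2-fold peptide dilutions and incubated 18–20 h at 37 °C. Growth was read as absorbance at 600 nm; MIC is the lowest peptide concentration giving 100% growth inhibition.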

Pseudomonas aeruginosa [3] = assay: Antibacterial activity against multidrug-resistant Pseudomonas aeruginosa CCARM 2095 after 18 to 20 hrs by broth microdilution assay; assay type: functional; details: read-out: MIC100
In short: (§2)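 Broth microdilution in 1% peptone: bacteria at 2 × 10⁶ CFU/mL mixed 1:1 with serial 2-fold peptide dilutions, 18-20 h at 37 °C; growth read as absorbance at 600 nm. MIC taken as lowest concentration giving 100% growth inhibition.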

RAW264.7 [4] = assay: Antiinflammatory activity in mouse RAW264.7 cells assessed as inhibition of LPS-induced nitric oxide production after 24 hrs by Griess method; assay type: functional, cell-based
In short: (§3)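 RAW264.7 macrophages (5×10^5 cells/mL) stimulated with LPS (20 ng/mL), with or without peptide, for 24 h. Supernatants were mixed 1:1 with Griess reagent (1% sulfanilamide, 0.1% naphthylethylenediamine, 2% phosphoric acid) for 10 min at room temperature, read at 540 nm, and quantified against an NaNO₂ standard curve. Mean ± SEM of technical triplicates, ANOVA with Bonferroni post-test.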

Escherichia coli [5] = assay: Antimicrobial activity against Escherichia coli KCTC 1682 incubated for 18 to 20 hrs by broth microdilution assay; assay type: functional; details: read-out: MIC100; in short: as §1
Staphylococcus aureus [6] = assay: Induction of cytoplasmic membrane depolarization in Staphylococcus aureus KCTC 1621 assessed as loss of membrane potential after 1 hr by DiSC3(5) dye based fluorescence assay; assay type: functional
NIH3T3 = assay: Cytotoxicity against mouse NIH/3T3 cells up to 64 ug/mL after 2 days by MTT assay; assay type: cell-based; details: nih3t3, 48 h
In short: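 Cells in DMEM with 10% FBS seeded at 2×10^4 cells/well and incubated 24 h at 37 °C, 5% CO₂. Serial 2-fold peptide dilutions were added for 2 days, then MTT for 4 h. Formazan was dissolved in 20% SDS/0.01 M HCl and read at 570 nm. Survival is expressed as a percentage of untreated cells.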

Staphylococcus aureus [7] = assay: Potency index, ratio of melittin MIC100 to compound MIC100 for methicillin resistant Staphylococcus aureus CCARM 3090; assay type: functional
Escherichia coli [8] = assay: Antimicrobial activity against Escherichia coli KCTC 1682 using 4 hrs trypsin incubated compound measured after overnight incubation by radial diffusion assay; assay type: functional
In short: (§4)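 Radial diffusion: mid-log cells (2×10^6 CFU/ml in LB) in 0.7% agarose. Peptide stock (10 mg/mL) added to trypsin in PBS (0.2 µg/mL), 4 h at 37 °C, stopped by liquid-nitrogen freezing; 10 µL on paper discs on the plates, overnight at 37 °C. Clearance-zone diameters measured.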

Staphylococcus aureus [9] = assay: Antimicrobial activity against Staphylococcus aureus KCTC 1621 in presence of NaCl; assay type: functional
In short: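 MIC by microdilution with 2 × 10⁶ CFU/ml S. aureus KCTC 1621 in LB medium supplemented with physiological salt: 150 mM NaCl, 1 mM MgCl₂ or 2.5 mM CaCl₂; growth inhibition endpoint as in the standard MIC assay.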

Staphylococcus aureus [10] = assay: Potency index, ratio of melittin MIC100 to compound MIC100 for Staphylococcus aureus KCTC 1621; assay type: functional
Staphylococcus aureus [11] = assay: Potency index, ratio of melittin MIC100 to compound MIC100 for methicillin resistant Staphylococcus aureus CCARM 3089; assay type: functional
RAW264.7 [12] = assay: Antiinflammatory activity in mouse RAW264.7 cells assessed as inhibition of LPS-induced nitric oxide production at 16 ug/mL after 24 hrs by Griess method; assay type: functional; details: RAW264.7, 24 h; in short: as §3
Pseudomonas aeruginosa [13] = assay: Antibiofilm activity against multidrug-resistant Pseudomonas aeruginosa CCARM 2095 after 24 hrs by crystal violet staining based method; assay type: functional; details: CCARM 2095, 24 h
In short: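 MDRPA 2095 (1×10^6 cfu/mL) in MHB with 0.2% glucose, 24 h at 37 °C with or without peptide (2-fold dilutions, 1-64 µg/mL), six wells each. Wells washed with PBS, methanol-fixed, stained with 0.1% crystal violet 5 min, stain resolubilized in 95% ethanol, absorbance at 600 nm.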

Staphylococcus aureus [14] = assay: Antibacterial activity against methicillin resistant Staphylococcus aureus CCARM 3095 after 18 to 20 hrs by broth microdilution assay; assay type: functional; details: read-out: MIC100; in short: as §2
Staphylococcus aureus [15] = assay: Antimicrobial activity against Staphylococcus aureus KCTC 1621 using 4 hrs trypsin incubated compound measured after overnight incubation by radial diffusion assay; assay type: functional; in short: as §4
Staphylococcus aureus [16] = assay: Antibacterial activity against methicillin resistant Staphylococcus aureus CCARM 3090 after 18 to 20 hrs by broth microdilution assay; assay type: functional; details: read-out: MIC100; in short: as §2
[17] = Therapeutic index, ratio of MHC for sheep RBC to geometric mean of MICs for four bacterial strains
Enterococcus faecium = assay: Potency index, ratio of melittin MIC100 to compound MIC100 for vancomycin-resistant Enterococcus faecium ATCC 51559; assay type: functional

N=C(N)NCCC[C@H](NC(=O)c1nn(CCc2cccc3ccccc23)cc1NC(=O)[C@H](CCCNC(=N)N)NC(=O)c1nn(CCc2cccc3ccccc23)cc1N)C(N)=O
Activity (Staphylococcus aureus [1]): Active | MIC (Staphylococcus aureus [2]): 4 µg/mL (≈ 4.67 µM) | MIC (Pseudomonas aeruginosa [3]): 8 µg/mL (≈ 9.35 µM) | inhibition (RAW264.7 [4]): Dose-dependent effect | MIC (Escherichia coli [5]): 32 µg/mL (≈ 37.4 µM) | Activity (Staphylococcus aureus [6]): Active | Activity (NIH3T3): Non-Toxic | Ratio (Staphylococcus aureus [7]): 2 - 4 | Activity (Escherichia coli [8]): Active | MIC (Staphylococcus aureus [9]): 4 µg/mL | Ratio (Staphylococcus aureus [10]): 4 | Ratio (Staphylococcus aureus [11]): 2 - 4 | inhibition at 16 µg/mL (RAW264.7 [12]): > 85% | IC90 (Pseudomonas aeruginosa [13]): 16 µg/mL (≈ 18.7 µM) | MIC (Staphylococcus aureus [14]): 4 µg/mL (≈ 4.67 µM) | Activity (Staphylococcus aureus [15]): Active | MIC (Staphylococcus aureus [16]): 8 µg/mL (≈ 9.35 µM) | TI [17]: 53.9 | Ratio (Enterococcus faecium): 2
